Source: ChEMBL document CHEMBL1143847, “Competitive inhibitors of the CphA metallo-beta-lactamase from Aeromonas hydrophila” (Antimicrob Agents Chemother, 2007)

Assays:
[1] = target: Metallo beta-lactamase (Pseudomonas aeruginosa) (UniProt Q6TUJ4); test: Inhibition of Pseudomonas aeruginosa 101/1477 metallo beta lactamase IMP1 expressed in Escherichia coli assessed as residual enzyme activity at 100 uM in absence of zinc
[2] = target: Beta-lactamase L1 (Stenotrophomonas maltophilia) (UniProt P52700); test: Inhibition of Stenotrophomonas maltophilia metallo beta lactamase L1 assessed as residual enzyme activity at 100 uM
Bacillus cereus = test: Inhibition of Bacillus cereus metallo beta lactamase Bc2 assessed as residual enzyme activity at 100 uM
[3] = Inhibition of metallo beta lactamase VIM4 assessed as residual enzyme activity at 100 uM
[4] = target: Metallo beta-lactamase (Pseudomonas aeruginosa) (UniProt Q6TUJ4); test: Inhibition of Pseudomonas aeruginosa 101/1477 metallo beta lactamase IMP1 expressed in Escherichia coli assessed as residual enzyme activity at 100 uM in presence of zinc chloride
In short: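 IMP-1 at 0.03–0.7 nM was preincubated 30 min at room temperature with 100 μM inhibitor in 20 mM HEPES pH 7.0 with 20 μg/ml BSA plus 100 μM ZnCl2. The reaction was then started with 100 μM imipenem. The initial rate of three samples was taken as mean percent of the rate without inhibitor ± SD.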

Fluoribacter gormanii = test: Inhibition of Legionella gormani beta lactamase metallo FEZ1 expressed in Escherichia coli assessed as residual enzyme activity at 100 uM
In short: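 Purified enzyme (0.03–0.7 nM) in 20 mM HEPES pH 7.0 with 20 μg/ml BSA was preincubated 30 min at room temperature with 100 μM inhibitor, diluted from 10 mM DMSO stock. Nitrocefin (100 μM) was then added and the initial hydrolysis rate measured. Residual activity is the mean (±SD) of three samples as percent of the uninhibited rate.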

[5] = Inhibition of metallo beta lactamase VIM2 assessed as residual enzyme activity at 100 uM
[6] = target: Beta-lactamase (Aeromonas hydrophila) (UniProt Q44079); test: Ratio of Kcat to Km for Aeromonas hydrophila beta lactamase CphA at pH 9.0
In short: (§1)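 Wild-type CphA kinetics with imipenem as substrate, measured in a mixed buffer adjusted to the stated pH with HCl or NaOH. The buffer held 40 mM sodium acetate, 20 mM each of cacodylate, MOPS, TAPS, CHES and CAPS, and 20 μg/ml BSA. Runs were at 30°C in thermostatted cells. Km and kcat came from initial rates. At pH 10 only kcat/Km was taken, because imipenem hydrolyses spontaneously.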

[7] = target: Beta-lactamase (Aeromonas hydrophila) (UniProt Q44079); test: Ratio of Kcat to Km for Aeromonas hydrophila beta lactamase CphA at pH 7.0; in short: as §1
[8] = target: Beta-lactamase (Aeromonas hydrophila) (UniProt Q44079); test: Ratio of Kcat to Km for Aeromonas hydrophila beta lactamase CphA at pH 8.0; in short: as §1
[9] = target: Beta-lactamase (Aeromonas hydrophila) (UniProt Q44079); test: Ratio of Kcat to Km for Aeromonas hydrophila beta lactamase CphA at pH 10.0; in short: as §1

Sequence of Beta-lactamase L1 (Stenotrophomonas maltophilia) (P52700 34-290 limits assumed): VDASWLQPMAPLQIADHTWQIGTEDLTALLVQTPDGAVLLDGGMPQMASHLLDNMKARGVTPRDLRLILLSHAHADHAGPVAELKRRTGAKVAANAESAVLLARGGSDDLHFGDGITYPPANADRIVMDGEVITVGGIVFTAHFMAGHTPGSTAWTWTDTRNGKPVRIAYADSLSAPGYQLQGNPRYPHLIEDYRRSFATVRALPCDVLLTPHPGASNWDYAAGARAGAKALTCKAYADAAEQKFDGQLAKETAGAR
Sequence of Metallo beta-lactamase (Pseudomonas aeruginosa) (Q6TUJ4 as listed by the source): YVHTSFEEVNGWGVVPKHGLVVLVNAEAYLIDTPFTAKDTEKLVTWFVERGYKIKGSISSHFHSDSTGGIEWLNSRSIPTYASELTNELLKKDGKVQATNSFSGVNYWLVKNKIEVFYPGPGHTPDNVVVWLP
Sequence of Beta-lactamase (Aeromonas hydrophila) (Q44079 as listed by the source): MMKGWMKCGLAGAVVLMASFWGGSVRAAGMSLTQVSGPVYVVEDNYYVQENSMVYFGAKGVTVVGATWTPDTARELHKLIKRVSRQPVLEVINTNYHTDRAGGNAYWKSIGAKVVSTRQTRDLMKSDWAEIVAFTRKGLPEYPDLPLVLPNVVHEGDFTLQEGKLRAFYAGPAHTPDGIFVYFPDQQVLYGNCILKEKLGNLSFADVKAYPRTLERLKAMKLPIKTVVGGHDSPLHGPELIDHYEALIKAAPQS

| Structure (SMILES) | Activity [1] [%] | Activity [2] [%] | Activity (Bacillus cereus) [%] | Activity [3] [%] | Activity [4] [%] | Activity (Fluoribacter gormanii) [%] | Activity [5] [%] | Ratio [6] [µM⁻¹ s⁻¹] | Ratio [7] [µM⁻¹ s⁻¹] | Ratio [8] [µM⁻¹ s⁻¹] | Ratio [9] [µM⁻¹ s⁻¹] |
| --- | --- | --- | --- | --- | --- | --- | --- | --- | --- | --- | --- |
| O=C(O)c1cccc(C(=O)O)n1 | 2 | 92 | 95 | 88 | 72 | 77 | 96 | – | – | – | – |
| O=C(O)c1ccncc1C(=O)O | 91 | 97 | 97 | 100 | 88 | 93 | 92 | – | – | – | – |
| CC(O)[C@H]1C(=O)N2C(C(=O)O)=C(SCCNC=N)C[C@H]12 (single isomer, unassigned) | – | – | – | – | – | – | – | 0.78 | 1.8 | 1.7 | 0.44 |
| O=C(O)c1cccnc1C(=O)O | 89 | 93 | 98 | 73 | 67 | 62 | 106 | – | – | – | – |
| O=C(O)c1ccc(C(=O)O)nc1 | 99 | 94 | 99 | 97 | 81 | 80 | 97 | – | – | – | – |
| O=C(O)c1ccccn1 | 31 | 29 | 95 | 59 | 54 | 62 | 80 | – | – | – | – |
| O=C(O)c1ccnc(C(=O)O)c1 | 94 | 78 | 97 | 90 | 78 | 65 | 98 | – | – | – | – |
